Source: ChEMBL document CHEMBL1156856, “Design, synthesis, and biological evaluation of novel estradiol-bisphosphonate conjugates as bone-specific estrogens” (Bioorg Med Chem, 2010)
Active and inactive are the calls of the source. The calls are words filed in the database; no cut-off is given here.

How the values were obtained:
Rattus norvegicus [1] = assay: Estrogenic activity in bone of ovariectomized Sprague-Dawley rat assessed as increase in bone mass at 0.1 mg/kg, iv administered three times per week for 4 weeks on the first, second, and fifth days; format: functional, organism-based; design: dose 0.1 mg/kg
Procedure, shortened: (§1)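 Female SD rats, 7 weeks old on arrival, were housed 4 weeks and assigned to groups matched for mean body weight. All except sham controls were bilaterally ovariectomized. The next day they received conjugate at 0.1 mg/kg iv in 1% carboxymethyl cellulose plus 1% citrate buffer. Bone effect was read as secondary-spongiosa bone volume of the left tibia and ash weight of the right femur.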

Rattus norvegicus [2] = assay: Estrogenic activity in uterus of ovariectomized Sprague-Dawley rat assessed as increase in uterus weight at 0.1 mg/kg, iv administered three times per week for 4 weeks on the first, second, and fifth days; format: functional, organism-based; design: dose 0.1 mg/kg
Procedure, shortened: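 Female SD rats, 7 weeks old on arrival, were housed 4 weeks, weight-matched into groups, and bilaterally ovariectomized, with sham-operated controls. Conjugate was given iv at 0.1 mg/kg the day after surgery in 1% carboxymethyl cellulose plus 1% citrate buffer. Uterine weight was the read-out.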

Rattus norvegicus [3] = assay: Bisphosphonate activity in ovariectomized Sprague-Dawley rat assessed as suppression of Ca2+ ion release from bone at 0.1 mg/kg, iv administered three times per week for 4 weeks on the first, second, and fifth days; format: functional, organism-based; design: dose 0.1 mg/kg
Procedure, shortened: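 In rats, bisphosphonate activity was measured as suppression of PTHrp-induced Ca2+ ion release from bone.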

[4] = target: T1, Estrogen receptor (Rattus norvegicus) (UniProt P06211); assay: Ratio of binding affinity of compound to estradiol at rat uterus estrogen receptor by competitive binding assay
T1 sequence (whole entry): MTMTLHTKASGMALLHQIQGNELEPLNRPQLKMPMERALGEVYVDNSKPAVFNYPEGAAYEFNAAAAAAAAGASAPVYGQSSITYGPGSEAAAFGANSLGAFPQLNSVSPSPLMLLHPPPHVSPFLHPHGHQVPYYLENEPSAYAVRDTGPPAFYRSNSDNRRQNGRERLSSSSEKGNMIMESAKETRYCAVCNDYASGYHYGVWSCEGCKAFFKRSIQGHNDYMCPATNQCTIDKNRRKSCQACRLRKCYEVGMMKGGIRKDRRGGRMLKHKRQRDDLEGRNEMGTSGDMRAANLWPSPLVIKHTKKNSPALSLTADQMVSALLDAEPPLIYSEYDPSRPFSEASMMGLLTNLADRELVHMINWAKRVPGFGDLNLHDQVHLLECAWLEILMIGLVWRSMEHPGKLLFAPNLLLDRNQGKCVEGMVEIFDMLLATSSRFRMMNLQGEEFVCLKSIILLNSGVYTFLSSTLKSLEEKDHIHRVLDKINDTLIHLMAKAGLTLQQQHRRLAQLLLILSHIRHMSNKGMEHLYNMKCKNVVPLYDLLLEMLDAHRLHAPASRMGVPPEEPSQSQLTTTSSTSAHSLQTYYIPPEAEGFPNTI

Rattus norvegicus [5] = assay: Estrogenic activity in bone of ovariectomized Sprague-Dawley rat assessed as increase in bone mass at 0.1 mg/kg, iv administered three times per week for 4 weeks on the first, second, and fifth days co-administered with antiestrogen fulvaestrant; format: functional, organism-based; design: dose 0.1 mg/kg; procedure, shortened: as §1

Row | Compound | Activity (Rattus norvegicus [2]) | also measured
1 | C[C@]12CC[C@@H]3c4ccc(O)cc4CC[C@H]3[C@@H]1CC[C@@H]2O | Active | Activity (Rattus norvegicus [1]): Active
2 | C[C@]12CC[C@@H]3c4ccc(OC(=O)NCCC(=O)NC(P(=O)(O)O)P(=O)(O)O)cc4CC[C@H]3[C@@H]1CC[C@@H]2O | inactive | Activity (Rattus norvegicus [3]): inactive; Ratio [4]: 2000; Activity (Rattus norvegicus [1]): Active; Activity (Rattus norvegicus [5]): inactive
3 | CC(C)(C(=O)NC(P(=O)(O)O)P(=O)(O)O)C(=O)O[C@H]1CC[C@H]2[C@@H]3CCc4cc(O)ccc4[C@H]3CC[C@]12C | inactive | –
4 | C[C@]12CC[C@@H]3c4ccc(O)cc4CC[C@H]3[C@@H]1CC[C@@H]2OC(=O)CCNC(=O)NC(P(=O)(O)O)P(=O)(O)O | inactive | –
5 | C[C@]12CC[C@@H]3c4ccc(OC(=O)CC(=O)NC(P(=O)(O)O)P(=O)(O)O)cc4CC[C@H]3[C@@H]1CC[C@@H]2O | inactive | –
6 | C[C@]12CC[C@@H]3c4ccc(O)cc4CC[C@H]3[C@@H]1CC[C@@H]2OC(=O)c1ccccc1C(=O)NC(P(=O)(O)O)P(=O)(O)O | inactive | –
7 | C[C@]12CC[C@@H]3c4ccc(O)cc4CC[C@H]3[C@@H]1CC[C@@H]2OC(=O)CC(=O)NC(P(=O)(O)O)P(=O)(O)O | inactive | –
